Laboratory results reported in ChEMBL document CHEMBL1139313, “Synthesis and antimalarial activity of new 4-amino-7-chloroquinolyl amides, sulfonamides, ureas and thioureas” (Bioorg Med Chem, 2009).

Experiments:
Plasmodium falciparum [1] = test: Antimalarial activity against chloroquine-sensitive Plasmodium falciparum HB3 after 72 hrs; format: functional, organism-based; settings: HB3, 72 h
Method in brief: (§1)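 SYBR Green I growth assay. Sorbitol-synchronized P. falciparum cultures (>95% ring stage) at final 1% hematocrit and 0.5% parasitemia, exposed to drug dilutions in complete medium for 72 h at 37 °C. Dye added, then 1 h at 37 °C; fluorescence read at 490 nm excitation / 530 nm emission. Each dilution run in triplicate; IC50 averaged over ≥2 separate assays. RI relates Dd2 IC50 to HB3 IC50.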

Plasmodium falciparum [2] = test: Antimalarial activity against chloroquine-resistant Plasmodium falciparum Dd2 after 72 hrs; format: functional, organism-based; settings: Dd2, 72 h; method in brief: as §1
[3] = Resistant index, IC50 for chloroquine-resistant Plasmodium falciparum Dd2 to IC50 for chloroquine-sensitive Plasmodium falciparum HB3; format: functional; method in brief: as §1

## O=C(NCCCNc1ccnc2cc(Cl)ccc12)c1cccnc1
Plasmodium falciparum [1]
  IC50: > 1000 nM
Plasmodium falciparum [2]
  IC50: > 1000 nM

## CCN(CCNc1ccnc2cc(Cl)ccc12)CCNS(=O)(=O)c1ccc(Oc2ccccc2)nc1
Plasmodium falciparum [1]
  IC50: 140 nM
Plasmodium falciparum [2]
  IC50: 274 nM
[3]
  Ratio IC50: 2

## O=C(NCCCNc1ccnc2cc(Cl)ccc12)C(F)(F)C(F)(F)C(F)(F)F
Plasmodium falciparum [1]
  IC50: 234 nM
Plasmodium falciparum [2]
  IC50: 277 nM
[3]
  Ratio IC50: 1.2

## CCN(CCCCCNc1ccnc2cc(Cl)ccc12)CCNS(=O)(=O)c1cccc2c(N(C)C)cccc12
Plasmodium falciparum [1]
  IC50: 70 nM
Plasmodium falciparum [2]
  IC50: 115 nM
[3]
  Ratio IC50: 1.7

## CC(C)(C)OC(=O)N[C@H](Cc1c[nH]c2ccccc12)C(=O)NCCCNc1ccnc2cc(Cl)ccc12
Plasmodium falciparum [1]
  IC50: 500 nM
Plasmodium falciparum [2]
  IC50: 764 nM
[3]
  Ratio IC50: 1.5

## CN(C)c1cccc(C(=O)NCCCNc2ccnc3cc(Cl)ccc23)c1
Plasmodium falciparum [1]
  IC50: 449 nM
Plasmodium falciparum [2]
  IC50: 792 nM
[3]
  Ratio IC50: 1.8

## COc1ccccc1NC(=O)NCCCNc1ccnc2cc(Cl)ccc12
Plasmodium falciparum [1]
  IC50: 365 nM
Plasmodium falciparum [2]
  IC50: 539 nM
[3]
  Ratio IC50: 1.5

## CCN(CCNC(=O)c1ccc(F)cc1NCc1ccccc1)CCNc1ccnc2cc(Cl)ccc12
Plasmodium falciparum [1]
  IC50: 80 nM
Plasmodium falciparum [2]
  IC50: 199 nM
[3]
  Ratio IC50: 2.5

## O=C(NCCCNc1ccnc2cc(Cl)ccc12)c1ccc(O)nc1
Plasmodium falciparum [1]
  IC50: > 1000 nM
Plasmodium falciparum [2]
  IC50: > 1000 nM

## CCN(CCCC(C)Nc1ccnc2cc(Cl)ccc12)CCNS(=O)(=O)c1cccc2c(N(C)C)cccc12 (stereo not given)
Plasmodium falciparum [1]
  IC50: 220 nM
Plasmodium falciparum [2]
  IC50: 260 nM
[3]
  Ratio IC50: 1.2

## O=S(=O)(NCCCNc1ccnc2cc(Cl)ccc12)c1cccc2cccnc12
Plasmodium falciparum [1]
  IC50: 453 nM
Plasmodium falciparum [2]
  IC50: 607 nM
[3]
  Ratio IC50: 1.3

## CN(C)c1ccc(NC(=S)NCCCNc2ccnc3cc(Cl)ccc23)c2ccccc12
Plasmodium falciparum [1]
  IC50: 291 nM
Plasmodium falciparum [2]
  IC50: 606 nM
[3]
  Ratio IC50: 2.1

## CCN(CCCCCCNc1ccnc2cc(Cl)ccc12)CCNS(=O)(=O)c1cccc2c(N(C)C)cccc12
Plasmodium falciparum [1]
  IC50: 272 nM
Plasmodium falciparum [2]
  IC50: 147 nM
[3]
  Ratio IC50: 0.5

## CC(C)(C)OC(=O)N[C@@H](Cc1c[nH]c2ccccc12)C(=O)NCCCNc1ccnc2cc(Cl)ccc12
Plasmodium falciparum [1]
  IC50: 479 nM
Plasmodium falciparum [2]
  IC50: > 1000 nM

## Nc1ccc(N)c(C(=O)NCCCNc2ccnc3cc(Cl)ccc23)c1
Plasmodium falciparum [1]
  IC50: 179 nM
Plasmodium falciparum [2]
  IC50: 651 nM
[3]
  Ratio IC50: 3.6

## CCN(CC)CCC(=O)NCCCCCNc1ccnc2cc(Cl)ccc12
Plasmodium falciparum [1]
  IC50: 16 nM
Plasmodium falciparum [2]
  IC50: 672 nM
[3]
  Ratio IC50: 41.2

## CN(C)c1ccc(NC(=O)NCCCNc2ccnc3cc(Cl)ccc23)cc1
Plasmodium falciparum [1]
  IC50: 436 nM
Plasmodium falciparum [2]
  IC50: 674 nM
[3]
  Ratio IC50: 1.6

## O=C(NCCCNc1ccnc2cc(Cl)ccc12)c1ccccc1SC1CCCCC1
Plasmodium falciparum [1]
  IC50: > 1000 nM
Plasmodium falciparum [2]
  IC50: > 1000 nM

## COc1cc([N+](=O)[O-])ccc1NC(=O)NCCCNc1ccnc2cc(Cl)ccc12
Plasmodium falciparum [1]
  IC50: 281 nM
Plasmodium falciparum [2]
  IC50: > 1000 nM

## CCN(CCNc1ccnc2cc(Cl)ccc12)CCNS(=O)(=O)c1ccc2c(c1)OCCN2C
Plasmodium falciparum [1]
  IC50: 171 nM
Plasmodium falciparum [2]
  IC50: 286 nM
[3]
  Ratio IC50: 1.7

## COc1ccc(NC(=O)NCCCNc2ccnc3cc(Cl)ccc23)cc1
Plasmodium falciparum [1]
  IC50: 316 nM
Plasmodium falciparum [2]
  IC50: 596 nM
[3]
  Ratio IC50: 1.9

## O=C(NCCCNc1ccnc2cc(Cl)ccc12)c1cc(C(F)(F)F)cc(C(F)(F)F)c1
Plasmodium falciparum [1]
  IC50: 145 nM
Plasmodium falciparum [2]
  IC50: 236 nM
[3]
  Ratio IC50: 1.6

## O=C(NCCCNc1ccnc2cc(Cl)ccc12)c1ccccc1Sc1ccccc1
Plasmodium falciparum [1]
  IC50: > 1000 nM
Plasmodium falciparum [2]
  IC50: > 1000 nM

## O=C(NCCCNc1ccnc2cc(Cl)ccc12)c1ccc(F)cc1NCc1ccccc1
Plasmodium falciparum [1]
  IC50: > 1000 nM
Plasmodium falciparum [2]
  IC50: 305 nM

## O=C(NCCCNc1ccnc2cc(Cl)ccc12)C(F)(F)C(F)(F)C(F)(F)C(F)(F)C(F)(F)C(F)(F)C(F)(F)F
Plasmodium falciparum [1]
  IC50: 166 nM
Plasmodium falciparum [2]
  IC50: 197 nM
[3]
  Ratio IC50: 1.2

## CCN(CC)CCC(=O)NCCCNc1ccnc2cc(Cl)ccc12
Plasmodium falciparum [1]
  IC50: 23 nM
Plasmodium falciparum [2]
  IC50: 559 nM
[3]
  Ratio IC50: 24.4

## CCN(CC)CCC(=O)NCCNc1ccnc2cc(Cl)ccc12
Plasmodium falciparum [1]
  IC50: 32 nM
Plasmodium falciparum [2]
  IC50: 760 nM
[3]
  Ratio IC50: 24.1

## CC(C)(C)OC(=O)N1CCC[C@H]1C(=O)NCCCNc1ccnc2cc(Cl)ccc12
Plasmodium falciparum [1]
  IC50: > 1000 nM
Plasmodium falciparum [2]
  IC50: > 1000 nM

## CCN(CC)CCC(=O)NCCCCCCNc1ccnc2cc(Cl)ccc12
Plasmodium falciparum [1]
  IC50: 28 nM
Plasmodium falciparum [2]
  IC50: 385 nM
[3]
  Ratio IC50: 12.9

## O=C(NCCCNc1ccnc2cc(Cl)ccc12)c1c(F)c(F)c(F)c(F)c1F
Plasmodium falciparum [1]
  IC50: 276 nM
Plasmodium falciparum [2]
  IC50: 510 nM
[3]
  Ratio IC50: 1.9

## CN1CCOc2cc(S(=O)(=O)NCCCNc3ccnc4cc(Cl)ccc34)ccc21
Plasmodium falciparum [1]
  IC50: 960 nM
Plasmodium falciparum [2]
  IC50: > 1000 nM

## CN(C)c1ccc(NC(=S)NCCCNc2ccnc3cc(Cl)ccc23)cc1
Plasmodium falciparum [1]
  IC50: 272 nM
Plasmodium falciparum [2]
  IC50: 482 nM
[3]
  Ratio IC50: 1.8

## O=C(NCCCNc1ccnc2cc(Cl)ccc12)c1ccccc1Nc1cccc2ccccc12
Plasmodium falciparum [1]
  IC50: > 1000 nM
Plasmodium falciparum [2]
  IC50: > 1000 nM

## CCN(CC)CCC(=O)NCCCCNc1ccnc2cc(Cl)ccc12
Plasmodium falciparum [1]
  IC50: 29 nM
Plasmodium falciparum [2]
  IC50: > 1000 nM

## CN(C)c1cccc2c(S(=O)(=O)NCCCNc3ccnc4cc(Cl)ccc34)cccc12
Plasmodium falciparum [1]
  IC50: 754 nM
Plasmodium falciparum [2]
  IC50: 966 nM
[3]
  Ratio IC50: 1.3

## CCN(CCNC(=O)c1c(F)c(F)c(F)c(F)c1F)CCNc1ccnc2cc(Cl)ccc12
Plasmodium falciparum [1]
  IC50: 118 nM
Plasmodium falciparum [2]
  IC50: 314 nM
[3]
  Ratio IC50: 2.7

## O=C(CCc1nc2ccccc2[nH]1)NCCCNc1ccnc2cc(Cl)ccc12
Plasmodium falciparum [1]
  IC50: 756 nM
Plasmodium falciparum [2]
  IC50: > 1000 nM

## COc1cc([N+](=O)[O-])ccc1NC(=S)NCCCNc1ccnc2cc(Cl)ccc12
Plasmodium falciparum [1]
  IC50: 208 nM
Plasmodium falciparum [2]
  IC50: 801 nM
[3]
  Ratio IC50: 3.9

## CCN(CCNc1ccnc2cc(Cl)ccc12)CCNS(=O)(=O)c1cccc2c(N(C)C)cccc12
Plasmodium falciparum [1]
  IC50: 18 nM
Plasmodium falciparum [2]
  IC50: 23 nM
[3]
  Ratio IC50: 1.3

## CCN(CCNC(=O)c1cc(C(F)(F)F)cc(C(F)(F)F)c1)CCNc1ccnc2cc(Cl)ccc12
Plasmodium falciparum [1]
  IC50: 97 nM
Plasmodium falciparum [2]
  IC50: 137 nM
[3]
  Ratio IC50: 1.4

## CCN(CCNC(=O)C(F)(F)C(F)(F)C(F)(F)C(F)(F)C(F)(F)C(F)(F)C(F)(F)F)CCNc1ccnc2cc(Cl)ccc12
Plasmodium falciparum [1]
  IC50: 72 nM
Plasmodium falciparum [2]
  IC50: 87 nM
[3]
  Ratio IC50: 1.2

## CCN(CCCCNc1ccnc2cc(Cl)ccc12)CCNS(=O)(=O)c1cccc2c(N(C)C)cccc12
Plasmodium falciparum [1]
  IC50: 82 nM
Plasmodium falciparum [2]
  IC50: 125 nM
[3]
  Ratio IC50: 1.5

## O=C(NCCCNc1ccnc2cc(Cl)ccc12)c1ccccc1NCCc1ccccc1
Plasmodium falciparum [1]
  IC50: > 1000 nM
Plasmodium falciparum [2]
  IC50: > 1000 nM

## CCN(CCNc1ccnc2cc(Cl)ccc12)CCNS(=O)(=O)c1cccnc1
Plasmodium falciparum [1]
  IC50: 124 nM
Plasmodium falciparum [2]
  IC50: 512 nM
[3]
  Ratio IC50: 4.1

## CCN(CCCNc1ccnc2cc(Cl)ccc12)CCNS(=O)(=O)c1cccc2c(N(C)C)cccc12
Plasmodium falciparum [1]
  IC50: 115 nM
Plasmodium falciparum [2]
  IC50: 411 nM
[3]
  Ratio IC50: 3.6

## CCN(CCNC(=O)C(F)(F)C(F)(F)C(F)(F)F)CCNc1ccnc2cc(Cl)ccc12
Plasmodium falciparum [1]
  IC50: 180 nM
Plasmodium falciparum [2]
  IC50: 556 nM
[3]
  Ratio IC50: 3.1

## CCN(CCNc1ccnc2cc(Cl)ccc12)CCNS(=O)(=O)c1cccc2cccnc12
Plasmodium falciparum [1]
  IC50: 310 nM
Plasmodium falciparum [2]
  IC50: 443 nM
[3]
  Ratio IC50: 1.4

## CC(C)(C)OC(=O)N[C@@H](CCCCNC(=O)OCc1ccccc1)C(=O)NCCCNc1ccnc2cc(Cl)ccc12
Plasmodium falciparum [1]
  IC50: 902 nM
Plasmodium falciparum [2]
  IC50: > 1000 nM

## O=S(=O)(NCCCNc1ccnc2cc(Cl)ccc12)c1ccc(Oc2ccccc2)nc1
Plasmodium falciparum [1]
  IC50: > 1000 nM
Plasmodium falciparum [2]
  IC50: > 1000 nM

## COc1ccc(NC(=S)NCCCNc2ccnc3cc(Cl)ccc23)cc1
Plasmodium falciparum [1]
  IC50: 229 nM
Plasmodium falciparum [2]
  IC50: 353 nM
[3]
  Ratio IC50: 1.5
